Measured values as given in ChEMBL document CHEMBL1134649, “Syntheses and structure--activity relationships of novel apio and thioapio dideoxydidehydronucleosides as anti-HCMV agents” (J Med Chem, 2001).
Converted amounts (≈) assume the structure as drawn.

Columns and labels:
Human betaherpesvirus 5 [1] = test: Antiviral activity was determined against Human cytomegalovirus (HCMV) strain AD-169 using CPE inhibition assay; type: functional, organism-based
Method in brief: (§1)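 HEL cells in stationary phase were infected at 2–4 CCID50 per well and the virus was adsorbed 2 h at 37 °C. Unadsorbed virus was removed and compound in MEM/2% FBS was added, in duplicate per concentration, for 6 days. CPE was read either microscopically (70% ethanol fixation, Giemsa stain) or by fluorescein diacetate fluorescence (485/538 nm). EC50 was taken from semilog plots of %CPE against concentration.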

HEL 299 = test: Cytotoxic concentration of compound was tested against HEL299(human embryonic lung fibroblast) cells using cytotoxic assay; type: functional
Method in brief: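 Run as a mock-infected control alongside the antiviral assay in HEL cells, with the same 6-day incubation in MEM/2% FBS. Viability was read by propidium iodide fluorescence in place of fluorescein diacetate. CC50 is the concentration giving 50% loss of viability.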

Human betaherpesvirus 5 [2] = test: Antiviral activity was determined against Human cytomegalovirus (HCMV) strain Davis using CPE inhibition assay; type: functional, organism-based; method in brief: as §1

EC50 (Human betaherpesvirus 5 [1]) | EC50 (Human betaherpesvirus 5 [2]) | SMILES | CC50 (HEL 299)
41.7 µg/mL (≈ 170 µM) | 25.1 µg/mL (≈ 103 µM) | O=c1[nH]c(=O)n(C2C=C(CO)CO2)cc1Cl (stereo not given) | 63.3 µg/mL (≈ 259 µM)
33.7 µg/mL (≈ 117 µM) | 25.4 µg/mL (≈ 87.9 µM) | O=c1[nH]c(=O)n(C2C=C(CO)CO2)cc1Br (stereo not given) | > 100 µg/mL
11.7 µg/mL (≈ 55.7 µM) | > 33.3 µg/mL | O=c1ccn(C2C=C(CO)CO2)c(=O)[nH]1 (stereo not given) | 33.3 µg/mL (≈ 158 µM)
44.1 µg/mL (≈ 131 µM) | 27.2 µg/mL (≈ 80.9 µM) | O=c1[nH]c(=O)n(C2C=C(CO)CO2)cc1I (stereo not given) | > 100 µg/mL
33.3 µg/mL (≈ 149 µM) | 16.6 µg/mL (≈ 74 µM) | Cc1cn(C2C=C(CO)CO2)c(=O)[nH]c1=O (stereo not given) | > 100 µg/mL
6.9 µg/mL (≈ 30.2 µM) | 2.81 µg/mL (≈ 12.3 µM) | O=c1[nH]c(=O)n(C2C=C(CO)CO2)cc1F (stereo not given) | > 100 µg/mL

More lines, now with the values behind:

SMILES | EC50 (Human betaherpesvirus 5 [1]) | EC50 (Human betaherpesvirus 5 [2]) | CC50 (HEL 299)
O=C(O)P(=O)(O)O [FOSCARNET] | 64.9 µg/mL (≈ 515 µM) | 38.7 µg/mL (≈ 307 µM) | > 300 µg/mL
Cc1cn(C2C=C(CO)CS2)c(=O)[nH]c1=O (stereo not given) | > 100 µg/mL | > 100 µg/mL | > 100 µg/mL
O=c1ccn(C2C=C(CO)CS2)c(=O)[nH]1 (stereo not given) | > 100 µg/mL | > 100 µg/mL | > 100 µg/mL
Nc1nc2c(ncn2COC(CO)CO)c(=O)[nH]1 [GANCICLOVIR] | 1.09 µg/mL (≈ 4.27 µM) | 0.61 µg/mL (≈ 2.39 µM) | > 10 µg/mL
